Source: ChEMBL document CHEMBL1800022, “Structure-activity relationships of a series of analogues of the RFamide-related peptide 26RFa” (J Med Chem, 2011)
Non-standard residues stand in square brackets, D forms with d. Residues, ends and D or L forms follow the SMILES beside them. *: point of attachment. Adamantane1carbonyl = O=C(C12CC3CC(CC(C3)C1)C2)*; Phenylacetyl(4-F) = O=C(Cc1ccc(F)cc1)*; X3 = C1CCN(N(N2CCCCC2)*)CC1; 2Furoyl = O=C(c1ccco1)*; Nva = CCC[C@H](N)C(=O)O; Cbz = O=C(OCc1ccccc1)*; NHBn = c1ccc(CN*)cc1; X1 = CCN(Cc1ccccc1)*; Bz = O=C(c1ccccc1)*

Target: T1, Pyroglutamylated RF-amide peptide receptor (Homo sapiens, UniProt Q96P65)
T1 sequence (Q96P65 whole entry): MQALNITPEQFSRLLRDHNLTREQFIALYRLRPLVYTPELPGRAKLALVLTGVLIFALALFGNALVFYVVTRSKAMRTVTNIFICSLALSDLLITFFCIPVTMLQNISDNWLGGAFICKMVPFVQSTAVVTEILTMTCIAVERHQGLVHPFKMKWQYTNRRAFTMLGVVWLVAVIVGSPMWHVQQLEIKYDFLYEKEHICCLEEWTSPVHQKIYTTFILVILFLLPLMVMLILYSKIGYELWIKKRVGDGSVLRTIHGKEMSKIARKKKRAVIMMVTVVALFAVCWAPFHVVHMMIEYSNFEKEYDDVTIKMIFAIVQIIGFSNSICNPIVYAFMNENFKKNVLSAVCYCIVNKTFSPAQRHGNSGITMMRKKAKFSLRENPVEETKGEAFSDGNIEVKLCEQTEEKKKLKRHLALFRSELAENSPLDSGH
Experiment: Agonist activity at DYKDDDDK-flagged human GPR103 receptor expressed in CHO-K1 cells co-expressing G-protein alpha16 assessed as stimulation of calcium mobilization after 2 mins by fluorometric analysis
Type: functional, cell-based
Method in brief: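 CHO-K1 cells stably expressing Gα16 and C-terminally flag-tagged human GPR103 (Geneticin-selected), plated at 40 000 cells/well 24 h before assay. Loaded with 2 μM Fluo-4AM for 1 h, washed, then 30 min in HBSS with 2.5 mM probenecid and 5 mM HEPES. Peptides added at 10^-12 to 10^-5 M final and fluorescence read for 2 min. Triplicates; EC50 from sigmoidal variable-slope fit, at least three experiments.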

| SMILES | EC50 [nM] |
| --- | --- |
| CC(C)C[C@H](NC(=O)[C@H](CC(N)=O)NC(=O)CNC(=O)[C@H](CC(C)C)NC(=O)[C@@H]1CCCN1C(=O)CNC(=O)[C@H](CO)NC(=O)[C@@H](N)[C@@H](C)O)C(=O)N[C@@H](C)C(=O)N[C@@H](CCC(=O)O)C(=O)N[C@@H](CCC(=O)O)C(=O)N[C@@H](CC(C)C)C(=O)N[C@@H](CC(N)=O)C(=O)NCC(=O)N[C@@H](Cc1ccc(O)cc1)C(=O)N[C@@H](CO)C(=O)N[C@@H](CCCN=C(N)N)C(=O)N[C@@H](CCCCN)C(=O)N[C@@H](CCCCN)C(=O)NCC(=O)NCC(=O)N[C@@H](Cc1ccccc1)C(=O)N[C@@H](CO)C(=O)N[C@@H](Cc1ccccc1)C(=O)N[C@@H](CCCN=C(N)N)C(=O)N[C@@H](Cc1ccccc1)C(=O)NCc1ccccc1 (H-TSGPLGNLAEELNGYSRKKGGFSFRF-NHBn) | 39 |
| NC(=O)[C@H](Cc1ccccc1)NC(=O)[C@H](CCCN=C(N)N)NC(=O)[C@H](Cc1ccccc1)NC(=O)[C@H](CO)NC(=O)[C@H](Cc1ccccc1)NC(=O)CNC(=O)CNC(=O)OCc1ccccc1 (Cbz-GGFSFRF-NH2) | 826 |
| CC(C)C[C@H](NC(=O)[C@H](CCC(=O)O)NC(=O)[C@H](CCC(=O)O)NC(=O)[C@H](C)NC(=O)[C@H](CC(C)C)NC(=O)[C@@H](NC(=O)CNC(=O)[C@H](CC(C)C)NC(=O)[C@@H]1CCCN1C(=O)CNC(=O)[C@H](CO)NC(=O)[C@H](C)N)[C@@H](C)O)C(=O)N[C@@H](CO)C(=O)N[C@@H](CO)C(=O)N[C@@H](Cc1ccc(O)cc1)C(=O)N[C@@H](CO)C(=O)N[C@@H](CCCNC(=N)N)C(=O)N[C@@H](CCCNC(=N)N)C(=O)N[C@@H](CCCCN)C(=O)NCC(=O)NCC(=O)N[C@@H](Cc1ccccc1)C(=O)N[C@@H](CO)C(=O)N[C@@H](Cc1ccccc1)C(=O)N[C@@H](CCCNC(=N)N)C(=O)N[C@@H](Cc1ccccc1)C(N)=O (H-ASGPLGTLAEELSSYSRRKGGFSFRF-NH2) | 4.9 |
| CC(C)C[C@H](NC(=O)[C@H](CCC(=O)O)NC(=O)[C@@H](N)CCC(=O)O)C(=O)N[C@@H](CC(N)=O)C(=O)NCC(=O)N[C@@H](Cc1ccc(O)cc1)C(=O)N[C@@H](CO)C(=O)N[C@@H](CCCNC(=N)N)C(=O)N[C@@H](CCCCN)C(=O)N[C@@H](CCCCN)C(=O)NCC(=O)NCC(=O)N[C@@H](Cc1ccccc1)C(=O)N[C@@H](CO)C(=O)N[C@@H](Cc1ccccc1)C(=O)N[C@@H](CCCNC(=N)N)C(=O)N[C@@H](Cc1ccccc1)C(N)=O (H-EELNGYSRKKGGFSFRF-NH2) | 37.5 |
| N=C(N)NCCC[C@H](NC(=O)[C@H](Cc1ccccc1)NC(=O)[C@H](CO)NC(=O)[C@H](Cc1ccccc1)NC(=O)CNC(=O)CNC(=O)[C@H](CCCCN)NC(=O)[C@H](CCCCN)NC(=O)[C@H](CCCNC(=N)N)NC(=O)[C@H](CO)NC(=O)[C@H](Cc1ccc(O)cc1)NC(=O)CN)C(=O)N[C@@H](Cc1ccccc1)C(N)=O (H-GYSRKKGGFSFRF-NH2) | 185 |
| CC(C)C[C@H](NC(=O)[C@H](CC(N)=O)NC(=O)CNC(=O)[C@H](CC(C)C)NC(=O)[C@@H]1CCCN1C(=O)CNC(=O)[C@H](CO)NC(=O)[C@@H](N)[C@@H](C)O)C(=O)N[C@@H](C)C(=O)N[C@@H](CCC(=O)O)C(=O)N[C@@H](CCC(=O)O)C(=O)N[C@@H](CC(C)C)C(=O)N[C@@H](CC(N)=O)C(=O)NCC(=O)N[C@@H](Cc1ccc(O)cc1)C(=O)N[C@@H](CO)C(=O)N[C@@H](CCCNC(=N)N)C(=O)N[C@@H](CCCCN)C(=O)N[C@@H](CCCCN)C(=O)NCC(=O)NCC(=O)N[C@@H](Cc1ccccc1)C(=O)N[C@@H](CO)C(=O)N[C@@H](Cc1ccccc1)C(=O)N[C@@H](CCCNC(=N)N)C(=O)N[C@@H](Cc1ccccc1)C(N)=O (H-TSGPLGNLAEELNGYSRKKGGFSFRF-NH2) | 10.4 |
| CC(C)[C@H](NC(=O)[C@H](Cc1ccccc1)NC(=O)CNC(=O)CN)C(=O)N[C@@H](Cc1ccccc1)C(=O)N[C@@H](CCCN=C(N)N)C(=O)N[C@@H](Cc1ccccc1)C(N)=O (H-GGFVFRF-NH2) | 1630 |
| N=C(N)NCCC[C@H](NC(=O)[C@H](Cc1ccccc1)NC(=O)[C@H](CO)NC(=O)[C@H](Cc1ccccc1)NC(=O)CNC(=O)CN)C(=O)N[C@@H](Cc1ccccc1)C(N)=O | 739 |
| NCCCC[C@H](NC(=O)[C@H](CCCCN)NC(=O)[C@H](CCCN=C(N)N)NC(=O)[C@H](CO)NC(=O)[C@@H](N)Cc1ccc(O)cc1)C(=O)NCC(=O)NCC(=O)N[C@@H](Cc1ccccc1)C(=O)N[C@@H](CO)C(=O)N[C@@H](Cc1ccccc1)C(=O)N[C@@H](CCCN=C(N)N)C(=O)N[C@@H](Cc1ccccc1)C(N)=O (H-YSRKKGGFSFRF-NH2) | 138 |
| NCCCC[C@H](NC(=O)[C@H](CCCCN)NC(=O)[C@H](CCCN=C(N)N)NC(=O)[C@H](CO)NC(=O)[C@H](Cc1ccc(O)cc1)NC(=O)CNC(=O)[C@@H](N)CC(N)=O)C(=O)NCC(=O)NCC(=O)N[C@@H](Cc1ccccc1)C(=O)N[C@@H](CO)C(=O)N[C@@H](Cc1ccccc1)C(=O)N[C@@H](CCCN=C(N)N)C(=O)N[C@@H](Cc1ccccc1)C(N)=O (H-NGYSRKKGGFSFRF-NH2) | 95.3 |
| NCC(=O)NCC(=O)N[C@@H](Cc1ccccc1)C(=O)N[C@@H](CO)C(=O)N[C@@H](Cc1ccccc1)C(=O)N[C@@H](CCCN=C(N)N)C(=O)N[C@@H](Cc1ccccc1)C(=O)N(N1CCCCC1)N1CCCCC1 (H-GGFSFRF-X3) | 1200 |
| NCC(=O)NCC(=O)N[C@@H](Cc1ccccc1)C(=O)N[C@H](CO)C(=O)N[C@@H](Cc1ccccc1)C(=O)N[C@@H](CCCN=C(N)N)C(=O)N[C@@H](Cc1ccccc1)C(N)=O | 4980 |
| N=C(N)NCCC[C@H](NC(=O)[C@H](Cc1ccccc1)NC(=O)[C@H](CO)NC(=O)[C@H](Cc1ccccc1)NC(=O)CNC(=O)CNC(=O)C12CC3CC(CC(C3)C1)C2)C(=O)N[C@@H](Cc1ccccc1)C(N)=O (Adamantane1carbonyl-GGFSFRF-NH2) | 588 |
| C[C@H](N)C(=O)NCC(=O)N[C@@H](Cc1ccccc1)C(=O)N[C@@H](CO)C(=O)N[C@@H](Cc1ccccc1)C(=O)N[C@@H](CCCNC(=N)N)C(=O)N[C@@H](Cc1ccccc1)C(N)=O (H-AGFSFRF-NH2) | 3350 |
| CCC[C@H](NC(=O)[C@H](Cc1ccccc1)NC(=O)CNC(=O)CN)C(=O)N[C@@H](Cc1ccccc1)C(=O)N[C@@H](CCCNC(=N)N)C(=O)N[C@@H](Cc1ccccc1)C(N)=O (H-GGF[Nva]FRF-NH2) | 233 |

More lines, in order of falling EC50, values ahead:

| EC50 [nM] | SMILES |
| --- | --- |
| 1710 | NCCCC[C@H](N)C(=O)NCC(=O)NCC(=O)N[C@@H](Cc1ccccc1)C(=O)N[C@@H](CO)C(=O)N[C@@H](Cc1ccccc1)C(=O)N[C@@H](CCCN=C(N)N)C(=O)N[C@@H](Cc1ccccc1)C(N)=O (H-KGGFSFRF-NH2) |
| 1310 | C[C@H](NC(=O)[C@H](Cc1ccccc1)NC(=O)CNC(=O)CN)C(=O)N[C@@H](Cc1ccccc1)C(=O)N[C@@H](CCCNC(=N)N)C(=O)N[C@@H](Cc1ccccc1)C(N)=O (H-GGFAFRF-NH2) |
| 1090 | CCN(Cc1ccccc1)C(=O)[C@H](Cc1ccccc1)NC(=O)[C@H](CCCN=C(N)N)NC(=O)[C@H](Cc1ccccc1)NC(=O)[C@H](CO)NC(=O)[C@H](Cc1ccccc1)NC(=O)CNC(=O)CN (H-GGFSFRF-X1) |
| 830 | NC(=O)[C@H](Cc1ccccc1)NC(=O)[C@H](CCCN=C(N)N)NC(=O)[C@H](Cc1ccccc1)NC(=O)[C@H](CO)NC(=O)[C@H](Cc1ccccc1)NC(=O)CNC(=O)CNC(=O)Cc1ccc(F)cc1 ({Phenylacetyl(4-F)}-GGFSFRF-NH2) |
| 722 | N=C(N)NCCC[C@H](NC(=O)[C@H](Cc1ccccc1)NC(=O)[C@H](CO)NC(=O)[C@H](Cc1ccccc1)NC(=O)CNC(=O)CNC(=O)c1ccccc1)C(=O)N[C@@H](Cc1ccccc1)C(N)=O (Bz-GGFSFRF-NH2) |
| 695 | NC(=O)[C@H](Cc1ccccc1)NC(=O)[C@H](CCCN=C(N)N)NC(=O)[C@H](Cc1ccccc1)NC(=O)[C@H](CO)NC(=O)[C@H](Cc1ccccc1)NC(=O)CNC(=O)CNC(=O)c1ccco1 (2Furoyl-GGFSFRF-NH2) |
| 282 | CC(C)C[C@H](NC(=O)[C@H](CC(N)=O)NC(=O)CNC(=O)[C@H](CC(C)C)NC(=O)[C@@H]1CCCN1C(=O)CNC(=O)[C@H](CO)NC(=O)[C@@H](N)[C@@H](C)O)C(=O)N[C@@H](C)C(=O)N[C@@H](CCC(=O)O)C(=O)N[C@@H](CCC(=O)O)C(=O)N[C@@H](CC(C)C)C(=O)N[C@@H](CC(N)=O)C(=O)NCC(=O)N[C@@H](Cc1ccc(O)cc1)C(=O)N[C@@H](CO)C(=O)N[C@@H](CCCNC(=N)N)C(=O)N[C@@H](CCCCN)C(=O)N[C@@H](CCCCN)C(=O)NCC(=O)NCC(=O)N[C@@H](Cc1ccccc1)C(=O)N[C@@H](CO)C(=O)N[C@@H](Cc1ccccc1)C(=O)N[C@@H](CCCNC(=N)N)C(=O)N[C@@H](Cc1ccccc1)C(=O)N(N1CCCCC1)N1CCCCC1 (H-TSGPLGNLAEELNGYSRKKGGFSFRF-X3) |
| 30.2 | CC(C)C[C@H](NC(=O)[C@H](CCC(=O)O)NC(=O)[C@H](CCC(=O)O)NC(=O)[C@H](C)NC(=O)[C@H](CC(C)C)NC(=O)[C@@H](N)CC(N)=O)C(=O)N[C@@H](CC(N)=O)C(=O)NCC(=O)N[C@@H](Cc1ccc(O)cc1)C(=O)N[C@@H](CO)C(=O)N[C@@H](CCCNC(=N)N)C(=O)N[C@@H](CCCCN)C(=O)N[C@@H](CCCCN)C(=O)NCC(=O)NCC(=O)N[C@@H](Cc1ccccc1)C(=O)N[C@@H](CO)C(=O)N[C@@H](Cc1ccccc1)C(=O)N[C@@H](CCCNC(=N)N)C(=O)N[C@@H](Cc1ccccc1)C(N)=O (H-NLAEELNGYSRKKGGFSFRF-NH2) |
